# Measured values: ChEMBL document CHEMBL1240365, “Effects of ceftobiprole and oxacillin on mecA expression in methicillin-resistant Staphylococcus aureus clinical isolates” (2010)
# Assays:
# Type in all cases: functional
# [1] = tested on: Staphylococcus aureus; assay: Antibacterial activity against beta-lactamase positive SCCmec type 3 methicillin-resistant Staphylococcus aureus isolate 12617 by broth microdilution method
# Method in brief: (§1)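 MIC by broth microdilution in cation-adjusted Mueller-Hinton broth per CLSI recommendations. The isolates were mecA-positive MRSA, SCCmec-typed mainly by multiplex PCR. Every isolate was beta-lactamase positive by whole-cell nitrocefin hydrolysis.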
# [2] = tested on: Staphylococcus aureus; assay: Antibacterial activity against beta-lactamase positive SCCmec type 3 methicillin-resistant Staphylococcus aureus isolate 12597 by broth microdilution method; method in brief: as §1
# [3] = tested on: Staphylococcus aureus; assay: Induction of mecA gene expression in beta-lactamase positive SCCmec type 2 methicillin-resistant Staphylococcus aureus isolate 17357 at MIC after 1 hr by multiplex PCR method
# [4] = tested on: Staphylococcus aureus; assay: Antibacterial activity against beta-lactamase positive SCCmec type 1 methicillin-resistant Staphylococcus aureus isolate 11631 by broth microdilution method; method in brief: as §1
# [5] = tested on: Staphylococcus aureus; assay: Induction of mecA gene expression in beta-lactamase positive SCCmec type 3 methicillin-resistant Staphylococcus aureus isolate 12597 at MIC after 1 hr by multiplex PCR method
# [6] = tested on: Staphylococcus aureus; assay: Induction of mecA gene expression in beta-lactamase positive SCCmec type 1 methicillin-resistant Staphylococcus aureus isolate 12575 at MIC after 1 hr by multiplex PCR method
# [7] = tested on: Staphylococcus aureus; assay: Antibacterial activity against beta-lactamase positive SCCmec type 2 methicillin-resistant Staphylococcus aureus isolate 11521 by broth microdilution method; method in brief: as §1
# [8] = tested on: Staphylococcus aureus; assay: Induction of mecA gene expression in beta-lactamase positive SCCmec type 1 methicillin-resistant Staphylococcus aureus isolate 11631 at MIC after 1 hr by multiplex PCR method
# [9] = tested on: Staphylococcus aureus; assay: Antibacterial activity against beta-lactamase positive SCCmec type 2 methicillin-resistant Staphylococcus aureus isolate 17256 by broth microdilution method; method in brief: as §1
# [10] = tested on: Staphylococcus aureus; assay: Antibacterial activity against beta-lactamase positive SCCmec type 3 methicillin-resistant Staphylococcus aureus isolate 12662 by broth microdilution method; method in brief: as §1
# [11] = tested on: Staphylococcus aureus; assay: Induction of mecA gene expression in beta-lactamase positive SCCmec type 4a methicillin-resistant Staphylococcus aureus isolate 14145 at MIC after 1 hr by multiplex PCR method
# [12] = tested on: Staphylococcus aureus; assay: Induction of mecA gene expression in beta-lactamase positive SCCmec type 2 methicillin-resistant Staphylococcus aureus isolate 11521 at MIC after 1 hr by multiplex PCR method
# [13] = tested on: Staphylococcus aureus; assay: Induction of mecA gene expression in beta-lactamase positive SCCmec type 3 methicillin-resistant Staphylococcus aureus isolate 12617 at MIC after 1 hr by multiplex PCR method
# [14] = tested on: Staphylococcus aureus; assay: Induction of mecA gene expression in beta-lactamase positive SCCmec type nontypeable methicillin-resistant Staphylococcus aureus isolate 17329 at MIC after 1 hr by multiplex PCR method
# [15] = tested on: Staphylococcus aureus; assay: Antibacterial activity against beta-lactamase positive SCCmec type 4a methicillin-resistant Staphylococcus aureus isolate 11617 by broth microdilution method; method in brief: as §1
# [16] = tested on: Staphylococcus aureus; assay: Antibacterial activity against beta-lactamase positive SCCmec type 4a methicillin-resistant Staphylococcus aureus isolate 14154 by broth microdilution method; method in brief: as §1
# [17] = tested on: Staphylococcus aureus; assay: Antibacterial activity against beta-lactamase positive SCCmec type 4a methicillin-resistant Staphylococcus aureus isolate 12639 by broth microdilution method; method in brief: as §1
# [18] = tested on: Staphylococcus aureus; assay: Antibacterial activity against beta-lactamase positive SCCmec type 1 methicillin-resistant Staphylococcus aureus isolate 12192 by broth microdilution method; method in brief: as §1
# [19] = tested on: Staphylococcus aureus; assay: Antibacterial activity against beta-lactamase positive SCCmec type 1 methicillin-resistant Staphylococcus aureus isolate 12575 by broth microdilution method; method in brief: as §1
# [20] = tested on: Staphylococcus aureus; assay: Induction of mecA gene expression in beta-lactamase positive SCCmec type 5 methicillin-resistant Staphylococcus aureus isolate 12868 at MIC after 1 hr by multiplex PCR method
# [21] = tested on: Staphylococcus aureus; assay: Antibacterial activity against beta-lactamase positive SCCmec type 5 methicillin-resistant Staphylococcus aureus isolate 12868 by broth microdilution method; method in brief: as §1
# [22] = tested on: Staphylococcus aureus; assay: Induction of mecA gene expression in beta-lactamase positive SCCmec type 4a methicillin-resistant Staphylococcus aureus isolate 14154 at MIC after 1 hr by multiplex PCR method
# [23] = tested on: Staphylococcus aureus; assay: Antibacterial activity against beta-lactamase positive SCCmec type 3 methicillin-resistant Staphylococcus aureus isolate 14567 by broth microdilution method; method in brief: as §1
# [24] = tested on: Staphylococcus aureus; assay: Induction of mecA gene expression in beta-lactamase positive SCCmec type 3 methicillin-resistant Staphylococcus aureus isolate 12662 at MIC after 1 hr by multiplex PCR method
# [25] = tested on: Staphylococcus aureus; assay: Induction of mecA gene expression in beta-lactamase positive SCCmec type 3 methicillin-resistant Staphylococcus aureus isolate 14567 at MIC after 1 hr by multiplex PCR method
# [26] = tested on: Staphylococcus aureus; assay: Induction of mecA gene expression in beta-lactamase positive SCCmec type 1 methicillin-resistant Staphylococcus aureus isolate 12192 at MIC after 1 hr by multiplex PCR method
# [27] = tested on: Staphylococcus aureus; assay: Antibacterial activity against beta-lactamase positive SCCmec type 4a methicillin-resistant Staphylococcus aureus isolate 14145 by broth microdilution method; method in brief: as §1
# [28] = tested on: Staphylococcus aureus; assay: Induction of mecA gene expression in beta-lactamase positive SCCmec type 2 methicillin-resistant Staphylococcus aureus isolate 11218 at MIC after 1 hr by multiplex PCR method
# [29] = tested on: Staphylococcus aureus; assay: Antibacterial activity against beta-lactamase positive SCCmec type 2 methicillin-resistant Staphylococcus aureus isolate 15855 by broth microdilution method; method in brief: as §1
# [30] = tested on: Staphylococcus aureus; assay: Antibacterial activity against beta-lactamase positive SCCmec type 2 methicillin-resistant Staphylococcus aureus isolate 17357 by broth microdilution method; method in brief: as §1
# [31] = tested on: Staphylococcus aureus; assay: Induction of mecA gene expression in beta-lactamase positive SCCmec type 4a methicillin-resistant Staphylococcus aureus isolate 11617 at MIC after 1 hr by multiplex PCR method
# [32] = tested on: Staphylococcus aureus; assay: Induction of mecA gene expression in beta-lactamase positive SCCmec type 2 methicillin-resistant Staphylococcus aureus isolate 15855 at MIC after 1 hr by multiplex PCR method
# [33] = tested on: Staphylococcus aureus; assay: Induction of mecA gene expression in beta-lactamase positive SCCmec type 4a methicillin-resistant Staphylococcus aureus isolate 12639 at MIC after 1 hr by multiplex PCR method
# [34] = tested on: Staphylococcus aureus; assay: Antibacterial activity against beta-lactamase positive SCCmec type nontypeable methicillin-resistant Staphylococcus aureus isolate 17329 by broth microdilution method; method in brief: as §1
# [35] = tested on: Staphylococcus aureus; assay: Induction of mecA gene expression in beta-lactamase positive SCCmec type 2 methicillin-resistant Staphylococcus aureus isolate 17256 at MIC after 1 hr by multiplex PCR method
# [36] = tested on: Staphylococcus aureus; assay: Antibacterial activity against beta-lactamase positive SCCmec type 2 methicillin-resistant Staphylococcus aureus isolate 11218 by broth microdilution method; method in brief: as §1
Compound,MIC [1] [µg/mL],MIC [2] [µg/mL],fold change (FC) [3],MIC [4] [µg/mL],fold change (FC) [5],fold change (FC) [6],MIC [7] [µg/mL],fold change (FC) [8],MIC [9] [µg/mL],MIC [10] [µg/mL],fold change (FC) [11],fold change (FC) [12],fold change (FC) [13],fold change (FC) [14],MIC [15] [µg/mL],MIC [16] [µg/mL],MIC [17] [µg/mL],MIC [18] [µg/mL],MIC [19] [µg/mL],fold change (FC) [20],further results
Nc1nc(/C(=N/O)C(=O)N[C@@H]2C(=O)N3C(C(=O)O)=C(/C=C4\CCN([C@@H]5CCNC5)C4=O)CS[C@H]23)ns1 [CEFTOBIPROLE],2,2,3,2,24,52,0.5,65,4,0.5,14,49,38,4,0.5,1,0.5,2,2,20,MIC [21]: 0.5 µg/mL; fold change (FC) [22]: 20; MIC [23]: 2 µg/mL; fold change (FC) [24]: 22; fold change (FC) [25]: 27; fold change (FC) [26]: 53; MIC [27]: 1 µg/mL; fold change (FC) [28]: 3; MIC [29]: 1 µg/mL; MIC [30]: 4 µg/mL; fold change (FC) [31]: 30; fold change (FC) [32]: 57; fold change (FC) [33]: 5; MIC [34]: 4 µg/mL; fold change (FC) [35]: 3; MIC [36]: 0.5 µg/mL
Cc1onc(-c2ccccc2)c1C(=O)N[C@@H]1C(=O)N2[C@@H]1SC(C)(C)[C@@H]2C(=O)O [OXACILLIN],> 256,> 256,15,> 256,31,69,256,66,256,256,5,13,50,50,8,16,64,> 256,> 256,2,MIC [21]: 4 µg/mL; fold change (FC) [22]: 6; MIC [23]: 256 µg/mL; fold change (FC) [24]: 18; fold change (FC) [25]: 27; fold change (FC) [26]: 41; MIC [27]: 16 µg/mL; fold change (FC) [28]: 3; MIC [29]: 256 µg/mL; MIC [30]: > 256 µg/mL; fold change (FC) [31]: 5; fold change (FC) [32]: 25; fold change (FC) [33]: 2; MIC [34]: 256 µg/mL; fold change (FC) [35]: 4; MIC [36]: 32 µg/mL
